Data as given in ChEMBL document CHEMBL1687913, “Structure-activity relationship, conformational and biological studies of temporin L analogues” (J Med Chem, 2011).
In brackets after ≈: the same amount, converted by molar mass. Where a SMILES comes first, the peptide text is derived from it.

How the values were obtained:
[1] = test system: Acinetobacter baumannii; experiment: Antibacterial activity against Acinetobacter baumannii ATCC 19606 after 18 to 20 hrs by microbroth dilution method; format: functional
Summary of the method: (§1)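 CLSI microbroth dilution, adapted. Mid-log bacteria, 2 × 10^6 CFU/mL in Mueller-Hinton broth, mixed 1:1 with MH broth holding peptide in serial 2-fold dilutions in 20% ethanol (0.75-48 μM). Incubated 18-20 h at 37 °C; growth read as A600. MIC is the lowest concentration giving 100% growth inhibition.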

[2] = test system: Acinetobacter junii; experiment: Antibacterial activity against […] Acinetobacter junii RT-4 after 18 to 20 hrs by microbroth dilution method; format: functional; summary of the method: as §1
[3] = test system: Enterococcus faecalis; experiment: Antibacterial activity against Enterococcus faecalis ATCC 29212 after 18 to 20 hrs by microbroth dilution method; format: functional; summary of the method: as §1
[4] = test system: Escherichia coli; experiment: Antibacterial activity against Escherichia coli ATCC 25922 after 18 to 20 hrs by microbroth dilution method; format: functional; summary of the method: as §1
[5] = test system: Escherichia coli; experiment: Antibacterial activity against Escherichia coli D21 after 18 to 20 hrs by microbroth dilution method; format: functional; summary of the method: as §1
[6] = test system: Pseudomonas syringae; experiment: Antibacterial activity against Pseudomonas syringae pv tobaci after 18 to 20 hrs by microbroth dilution method; format: functional; summary of the method: as §1
[7] = test system: Pseudomonas aeruginosa; experiment: Antibacterial activity against Pseudomonas aeruginosa ATCC 15692 after 18 to 20 hrs by microbroth dilution method; format: functional; summary of the method: as §1
[8] = test system: Pseudomonas aeruginosa; experiment: Antibacterial activity against Pseudomonas aeruginosa ATCC 27853 after 18 to 20 hrs by microbroth dilution method; format: functional; summary of the method: as §1
[9] = test system: Yersinia pseudotuberculosis; experiment: Antibacterial activity against Yersinia pseudotuberculosis YPIII after 18 to 20 hrs by microbroth dilution method; format: functional
Summary of the method: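 Broth microdilution adapted from CLSI. Mid-log bacteria at 2 × 10^6 CFU/mL in Mueller-Hinton broth were mixed 1:1 with MH broth containing peptide in serial 2-fold dilutions (peptide in 20% ethanol), 0.75-48 μM. Plates were incubated 18-20 h at 37 °C and growth was read as A600. MIC is the concentration giving 100% growth inhibition.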

[10] = test system: Priestia megaterium; experiment: Antibacterial activity against Bacillus megaterium Bm11 after 18 to 20 hrs by microbroth dilution method; format: functional; summary of the method: as §1
[11] = test system: Staphylococcus aureus; experiment: Antibacterial activity against Staphylococcus aureus ATCC 25923 after 18 to 20 hrs by microbroth dilution method; format: functional; summary of the method: as §1
[12] = test system: Staphylococcus aureus; experiment: Antibacterial activity against Staphylococcus aureus Cowan I after 18 to 20 hrs by microbroth dilution method; format: functional; summary of the method: as §1
[13] = test system: Staphylococcus capitis; experiment: Antibacterial activity against Staphylococcus capitis after 18 to 20 hrs by microbroth dilution method; format: functional; summary of the method: as §1
[14] = test system: Staphylococcus epidermidis; experiment: Antibacterial activity against Staphylococcus epidermidis ATCC 12228 after 18 to 20 hrs by microbroth dilution method; format: functional; summary of the method: as §1
[15] = test system: Streptococcus pyogenes; experiment: Antibacterial activity against Streptococcus pyogenes ATCC 21547 after 18 to 20 hrs by microbroth dilution method; format: functional; summary of the method: as §1
[16] = test system: Candida albicans; experiment: Antifungal activity against Candida albicans ATCC 10231 after 18 to 20 hrs by microbroth dilution method; format: functional
Summary of the method: (§2)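 Yeasts tested by adapted CLSI microbroth dilution in Winge medium. Peptide given in serial 2-fold dilutions (0.75-48 μM, made in 20% ethanol). Incubation 18-20 h at 30 °C, read at A600. MIC taken as the concentration giving complete (100%) growth inhibition.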

[17] = test system: Schizosaccharomyces pombe; experiment: Antifungal activity against Schizosaccharomyces pombe after 18 to 20 hrs by microbroth dilution method; format: functional; summary of the method: as §2
[18] = test system: Saccharomyces cerevisiae; experiment: Antifungal activity against Saccharomyces cerevisiae after 18 to 20 hrs by microbroth dilution method; format: functional; summary of the method: as §2
[19] = Toxicity in human erythrocytes assessed as hemolysis at 24 uM after 40 mins; format: cell-based, Erythrocyte; conditions: read-out: Activity
Summary of the method: (§3)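 Human red blood cells suspended in 0.9% (w/v) NaCl and incubated 40 min at 37 °C with gentle mixing with serial 2-fold peptide dilutions (peptide predissolved in 20% ethanol). Spun 5 min at 900g; supernatant read at 415 nm. Cells lysed in distilled water set the 100% lysis reference.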

[20] = Toxicity in human erythrocytes assessed as hemolysis at 12 uM after 40 mins; format: cell-based, Erythrocyte; conditions: read-out: Activity; summary of the method: as §3
[21] = Toxicity in human erythrocytes assessed as hemolysis at 6 uM after 40 mins; format: cell-based, Erythrocyte; conditions: read-out: Activity; summary of the method: as §3
[22] = Toxicity in human erythrocytes assessed as hemolysis at 3 uM after 40 mins; format: cell-based, Erythrocyte; conditions: read-out: Activity; summary of the method: as §3
[23] = Toxicity in human erythrocytes assessed as hemolysis at 1.5 uM after 40 mins; format: cell-based, Erythrocyte; conditions: read-out: Activity; summary of the method: as §3

Row | Compound | MIC [1] [µM] | MIC [2] [µM] | MIC [3] [µM] | MIC [4] [µM] | MIC [5] [µM] | MIC [6] [µM] | MIC [7] [µM] | MIC [8] [µM] | MIC [9] [µM] | MIC [10] [µM] | MIC [11] [µM] | MIC [12] [µM] | MIC [13] [µM] | MIC [14] [µM] | MIC [15] [µM] | MIC [16] [µM] | MIC [17] [µM] | MIC [18] [µM] | hemolysis at 40 min, 24 µM [19] [%] | hemolysis at 40 min, 12 µM [20] [%] | other results
1 | CC[C@H](C)[C@H](NC(=O)[C@H](CCCNC(=N)N)NC(=O)CNC(=O)[C@H](CC(C)C)NC(=O)[C@H](Cc1ccccc1)NC(=O)[C@H](CCCNC(=N)N)NC(=O)[C@H](CO)NC(=O)[C@H](Cc1ccccc1)NC(=O)[C@H](Cc1c[nH]c2ccccc12)NC(=O)[C@H](CCC(N)=O)NC(=O)[C@@H](NC(=O)[C@@H](N)Cc1ccccc1)C(C)C)C(=O)N[C@@H](CC(C)C)C(N)=O (H-FVQWFSRFLGRIL-NH2) | 6 (≈ 10 µg/mL) | 6 (≈ 10 µg/mL) | 12 (≈ 20 µg/mL) | 12 (≈ 20 µg/mL) | 48 (≈ 80.1 µg/mL) | 12 (≈ 20 µg/mL) | 24 (≈ 40 µg/mL) | 48 (≈ 80.1 µg/mL) | 6 (≈ 10 µg/mL) | 6 (≈ 10 µg/mL) | 6 (≈ 10 µg/mL) | 6 (≈ 10 µg/mL) | 6 (≈ 10 µg/mL) | 6 (≈ 10 µg/mL) | 6 (≈ 10 µg/mL) | 12 (≈ 20 µg/mL) | 6 (≈ 10 µg/mL) | 12 (≈ 20 µg/mL) | 98 | 90 | hemolysis at 40 min, 6 µM [21]: 29%; hemolysis at 40 min, 3 µM [22]: 9%; hemolysis at 40 min, 1.5 µM [23]: 4%
2 | CC(C)C[C@H](NC(=O)[C@H](Cc1c[nH]c2ccccc12)NC(=O)[C@H](CCCNC(=N)N)NC(=O)CNC(=O)[C@H](CC(C)C)NC(=O)[C@H](CC(C)C)NC(=O)[C@H](CCCCN)NC(=O)[C@H](CO)NC(=O)[C@H](CC(C)C)NC(=O)[C@H](Cc1c[nH]c2ccccc12)NC(=O)[C@H](CCC(N)=O)NC(=O)[C@H](CC(C)C)NC(=O)[C@@H](N)CC(C)C)C(N)=O (H-LLQWLSKLLGRWL-NH2) | 6 (≈ 9.75 µg/mL) | 6 (≈ 9.75 µg/mL) | 12 (≈ 19.5 µg/mL) | > 48 | > 48 | 12 (≈ 19.5 µg/mL) | > 48 | > 48 | 6 (≈ 9.75 µg/mL) | 3 (≈ 4.88 µg/mL) | 6 (≈ 9.75 µg/mL) | 6 (≈ 9.75 µg/mL) | 6 (≈ 9.75 µg/mL) | 3 (≈ 4.88 µg/mL) | 6 (≈ 9.75 µg/mL) | 12 (≈ 19.5 µg/mL) | 6 (≈ 9.75 µg/mL) | 12 (≈ 19.5 µg/mL) | 100 | 100 | hemolysis at 40 min, 6 µM [21]: 78%; hemolysis at 40 min, 3 µM [22]: 13%; hemolysis at 40 min, 1.5 µM [23]: 8%
3 | CC[C@H](C)[C@H](NC(=O)[C@H](CCCNC(=N)N)NC(=O)[C@@H]1CCCN1C(=O)[C@H](CC(C)C)NC(=O)[C@H](Cc1ccccc1)NC(=O)[C@H](CCCCN)NC(=O)[C@H](CO)NC(=O)[C@H](Cc1ccccc1)NC(=O)[C@H](Cc1c[nH]c2ccccc12)NC(=O)[C@@H]1CCCN1C(=O)[C@@H](NC(=O)[C@@H](N)Cc1ccccc1)C(C)C)C(=O)N[C@@H](CC(C)C)C(N)=O | 48 (≈ 79.2 µg/mL) | 12 (≈ 19.8 µg/mL) | 48 (≈ 79.2 µg/mL) | 48 (≈ 79.2 µg/mL) | 24 (≈ 39.6 µg/mL) | 24 (≈ 39.6 µg/mL) | > 48 | > 48 | 24 (≈ 39.6 µg/mL) | 3 (≈ 4.95 µg/mL) | 24 (≈ 39.6 µg/mL) | 24 (≈ 39.6 µg/mL) | 12 (≈ 19.8 µg/mL) | 12 (≈ 19.8 µg/mL) | 12 (≈ 19.8 µg/mL) | 12 (≈ 19.8 µg/mL) | 12 (≈ 19.8 µg/mL) | 12 (≈ 19.8 µg/mL) | 5 | 5 | hemolysis at 40 min, 6 µM [21]: 4.5%; hemolysis at 40 min, 3 µM [22]: 2%; hemolysis at 40 min, 1.5 µM [23]: 2%
